In general, IC50 refers to the concentration needed to halve the response being measured.

From ChEMBL document CHEMBL3414513, “Synthesis and biological evaluation of betulonic acid derivatives as antitumor agents” (Eur J Med Chem, 2015) come the findings set out here.

For test [1], the system named is A-375. The test is described as follows: Cytotoxicity against human A375 cells after 72 hrs by MTT assay. Type of test: functional, cell-based. The following applies: for IC50: A-375, 72 h. The method, boiled down: (§1)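 Cancer lines grown in RPMI 1640 with 10% heat-inactivated FBS, 37 °C, 5% CO2. Cells trypsinized at 80-90% confluence, seeded at 2×10^3/well overnight, then given compounds (DMSO stocks diluted in medium) at various concentrations for 72 h at 37 °C. Controls: 0.1% DMSO negative, adriamycin positive. MTT (5 mg/ml) added for 4 h, formazan dissolved in SDS 12 h, A595 read. IC50 from dose-response curves.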

Test [2] deals with MGC-803. The test is described as follows: Cytotoxicity against human MGC803 cells after 72 hrs by MTT assay. The format is functional, cell-based. The following applies: for IC50: MGC-803, 72 h. The method, boiled down:
as §1
(Tetrazolium dyes change colour on reduction, which living cells bring about.)

Test [3] relates to MGC-803. The test is described as follows: Induction of apoptosis in human MGC803 cells assessed as DNA fragmentation at 10 uM after 48 hrs by TUNEL assay. The format is functional, cell-based. The method, boiled down:
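MGC-803 cells seeded at 5×10^4 cells/mL in 6-well plates; medium replaced with fresh medium plus 10% FBS and compound (10 µM, 48 h), DMSO negative control. Fixed in 4% paraformaldehyde 40 min, permeabilized 2 min on ice, peroxidase quenched (0.3% H2O2/methanol, 20 min RT), TdT/biotin-dUTP 60 min 37 °C, streptavidin-HRP 30 min, then DAB. Brown precipitate under light microscopy scored apoptotic.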

Test [4] deals with Bcap37. As to the kind of experiment: Cytotoxicity against human Bcap37 cells after 72 hrs by MTT assay. Type of test: functional, cell-based. Conditions: for IC50: Bcap37, 72 h. In a few lines:
as §1

The test system of test [5] is MCF7. The test is described as follows: Cytotoxicity against human MCF7 cells after 72 hrs by MTT assay. Type of test: functional, cell-based. The following applies: for IC50: MCF7, 72 h. In a few lines: as §1
Test [6] concerns MGC-803. As to the kind of experiment: Induction of apoptosis in human MGC803 cells assessed as appearance of compact condensed and crescent shaped cells at 10 uM after 48 hrs by Hoechst 33258 staining-based fluorescence microscopic analysis. Type of test: functional, cell-based. The method, boiled down: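 MGC-803 cells seeded at 5×10^4 cells/mL in 6-well plates; medium replaced with fresh medium plus 10% FBS and compound (10 µM, 48 h), DMSO negative control. Cells washed, fixed in 4% paraformaldehyde 10 min, stained with Hoechst 33258 for 5 min, washed, then nuclear morphology viewed by fluorescence microscopy (excitation 350 nm, emission 460 nm).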

Test [7] has as its system PC-3. The test is described as follows: (§2) Cytotoxicity against human PC3 cells after 72 hrs by MTT assay. The format is functional, cell-based. The method, boiled down:
(§3)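 Cells trypsinized at 80-90% confluence, seeded at 2×10^3/well overnight, then given compounds (DMSO stocks diluted in medium) at various concentrations for 72 h at 37 °C. Controls: 0.1% DMSO negative, adriamycin positive. MTT (5 mg/ml) added for 4 h, formazan dissolved in SDS 12 h, A595 read. IC50 from dose-response curves.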

Test [8] is described as follows: as §2. Type of test: functional, cell-based. The following applies: PC-3, 72 h. The method, boiled down: as §3
The test system of test [9] is MGC-803. As to the kind of experiment: Selectivity index, ratio of IC50 for mouse NIH/3T3 cells to IC50 for human MGC803 cells. The format is functional. In a few lines:
(§4)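 Index is the IC50 in normal NIH3T3 cells divided by the IC50 in each cancer line. […] HCPT and adriamycin were used as positive controls.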

In test [10] the test system is MGC-803. The test is described as follows: Induction of apoptosis in human MGC803 cells assessed as necrotic cells at 5 uM after 12 to 48 hrs by acridine orange/ethidium bromide staining-based fluorescence microscopic analysis. The format is functional, cell-based. The method, boiled down:
(§5)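 MGC-803 cells at 5×10^4 cells/mL were seeded in 6-well plates. Medium was replaced with fresh medium plus 10% FBS containing compound, 5 µM for 12-48 h. Controls: HCPT 10 µM for 48 h, DMSO. Cells were washed with PBS and the coverslip was inverted onto 20 µL AO/EB stain (100 µg/mL). Fluorescence microscopy scored live, early apoptotic, late apoptotic and necrotic nuclei.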

Test [11] has as its system A-375. The test is described as follows: Selectivity index, ratio of IC50 for mouse NIH/3T3 cells to IC50 for human A375 cells. The format is functional. In a few lines: as §4
Test [12] deals with Bcap37. As to the kind of experiment: Selectivity index, ratio of IC50 for mouse NIH/3T3 cells to IC50 for human Bcap37 cells. The format is functional. The method, boiled down: as §4
Test [13] deals with MGC-803. As to the kind of experiment: Induction of apoptosis in human MGC803 cells assessed as apoptosis ratio at 10 uM after 36 hrs by Annexin V-FITC/propidium iodide staining-based flow cytometric analysis. Type of test: functional. The method, boiled down:
(§6)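 MGC-803 cells were treated at 10 µM, with 36 h among the time points; HCPT 10 µM served as positive control. Cells at 1×10^6/mL were washed in cold PBS and resuspended in 500 µL binding buffer. Staining used 5 µL Annexin V-FITC plus 5 µL PI for 20 min in the dark, then flow cytometry. Apoptosis ratio is early plus late apoptotic quadrants.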

The subject of test [14] is MCF7. The test is described as follows: Selectivity index, ratio of IC50 for mouse NIH/3T3 cells to IC50 for human MCF7 cells. Type of test: functional. The method, boiled down: as §4
The subject of test [15] is MGC-803. As to the kind of experiment: Induction of apoptosis in human MGC803 cells assessed as activation of caspase-3 using Ac-[…]-pNA as probe at 2.5 to 10 uM after 12 hrs. Type of test: functional, cell-based. The method, boiled down:
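MGC-803 cells were treated at 2.5, 5 or 10 µM for 12 h. Cells (1×10^6/mL) were washed in cold PBS, lysed on ice for 25 min and spun at 18000 g for 15 min. Supernatant was mixed with reaction buffer and Ac-[…]-pNA and incubated at 37 °C for 2-3 h in the dark. A405 was read against a lysis/reaction buffer blank.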

Test [16] can be described thus: Upregulation of p53 expression in human MGC803 cells at 2.5 to 10 uM after 12 hrs by Western blot analysis. Type of test: functional, cell-based. The following applies: MGC-803. The method, boiled down: (§7)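 MGC-803 cells were treated at 2.5, 5 or 10 µM for 12 h, then collected. Western blots were probed with anti-p53 and anti-Bax (1:500 to 1:1000), with β-actin as loading reference.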

Test [17] concerns MGC-803. The test is described as follows: Induction of apoptosis in human MGC803 cells at 5 uM after 12 to 48 hrs by acridine orange/ethidium bromide staining-based fluorescence microscopic analysis. The format is functional, cell-based. In a few lines:
as §5

Test [18] concerns MGC-803. As to the kind of experiment: Induction of apoptosis in human MGC803 cells assessed as DNA fragmentation at 5 uM after 12 to 48 hrs by TUNEL assay. Type of test: functional, cell-based. The method, boiled down: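 MGC-803 cells (5×10^4 cells/mL, 6-well) were exposed at 5 µM for 12-48 h. Controls: HCPT 10 µM for 48 h, DMSO. Colorimetric TUNEL: fixed in 4% paraformaldehyde 40 min, permeabilized on ice, endogenous peroxidase quenched with 0.3% H2O2/methanol 20 min. Then TdT plus biotin-dUTP 60 min at 37 °C, streptavidin-HRP 30 min, DAB 10 min. Brown precipitate scored by light microscopy.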

Test [19] relates to MGC-803. The test is described as follows: Induction of apoptosis in human MGC803 cells assessed as appearance of compact condensed and crescent shaped cells at 5 uM after 12 to 48 hrs by Hoechst 33258 staining-based fluorescence microscopic analysis. The format is functional, cell-based. In a few lines:
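MGC-803 cells (5×10^4 cells/mL, 6-well plates) were treated at 5 µmol/L for 12-48 h in fresh medium with 10% FBS. Controls: HCPT 10 µM for 48 h, DMSO. Cells were fixed in 4% paraformaldehyde for 10 min and stained with Hoechst 33258 for 5 min. Fluorescence microscopy used 350 nm excitation and 460 nm emission.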

A short description of test [20]: Upregulation of Bax expression in human MGC803 cells at 2.5 to 10 uM after 12 hrs by Western blot analysis. The format is functional, cell-based. Conditions: MGC-803. In a few lines:
as §7
(In general: Immunoblotting shows a protein as a band on a membrane.)

For test [21], the system named is MGC-803. The test is described as follows: Induction of apoptosis in human MGC803 cells at 10 uM by Annexin V-FITC/propidium iodide staining-based flow cytometric analysis. Type of test: functional, cell-based. Conditions: TDE = time-dependent effect. The method, boiled down: as §6
On the technique in general: Flow cytometry measures light scatter and fluorescence of single cells or particles in a stream.

The test system of test [22] is PC-3. The test is described as follows: Selectivity index, ratio of IC50 for mouse NIH/3T3 cells to IC50 for human PC3 cells. The format is functional. The method, boiled down:
as §4

Test [23] relates to MGC-803. As to the kind of experiment: Induction of apoptosis in human MGC803 cells assessed as activation of caspase-9 using Ac-LEHD-pNA as probe at 2.5 to 10 uM after 12 hrs. The format is functional, cell-based. In a few lines:
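MGC-803 cells were treated at 2.5, 5 or 10 µM for 12 h. Cells were lysed on ice for 25 min and spun at 16000 g for 15 min. Supernatant was mixed with reaction buffer and Ac-LEHD-pNA and incubated at 37 °C for 2-3 h in the dark. A405 was read against a buffer blank.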

Active and inactive are the calls of the source. The calls are words filed in the database; no cut-off is given here.

`CC[C@@]1(O)C(=O)OCc2c1cc1n(c2=O)Cc2cc3cc(O)ccc3nc2-1` [HYDROXYCAMPTOTHECIN]: the Activity result with A-375 [1], with MGC-803 [2], in the test on Bcap37 [4] and with PC-3 [7] was “Dose-dependent effect” each time. In addition, the half-maximal inhibitory concentration (IC50) was 27.8 µM in the test with A-375 [1]; 29.1 µM in the test on MGC-803 [2]; 28.1 µM in the test with Bcap37 [4]; 48.2 µM with MCF7 [5]; 34.5 µM in test [8]. The result in the test on MGC-803 [3] and with MGC-803 [6] was Active.

As to `C=C(C)[C@@H]1CC[C@]2(C(=O)OCCCCN3CCCCC3)CC[C@]3(C)[C@H](CC[C@@H]4[C@@]5(C)CCC(=O)C(C)(C)[C@@H]5CC[C@]43C)[C@@H]12`, the “Ratio IC50” value is 7.38 with MGC-803 [9]; 3.41 in the test with A-375 [11]; 6.33 in the test on Bcap37 [12]; 5.11 in the test on MCF7 [14]; 4.75 with PC-3 [22]. In addition, the Activity result in the test with A-375 [1] was “Dose-dependent effect”; with MGC-803 [2], “Dose-dependent effect”; in the test on MGC-803 [13], 28.33%; in the test with Bcap37 [4] it was “Dose-dependent effect”; with MCF7 [5] it was “Dose-dependent effect”; in the test on MGC-803 [21] it was “tde”. Also, in the test on PC-3 [7], the Activity result is “Dose-dependent effect”. Further, the half-maximal inhibitory concentration (IC50) was 7.8 µM in the test on A-375 [1]; 3.6 µM in the test on MGC-803 [2]; 4.2 µM in the test on Bcap37 [4]; 5.2 µM in the test on MCF7 [5]; 5.6 µM in test [8]. The outcome in the test with MGC-803 [10] was inactive. For the same molecule, the result (in the test with MGC-803 [15]; in test [16]; in the test on MGC-803 [17]; in the test with MGC-803 [18]; with MGC-803 [19]; in [20]) was Active. Moreover, the result in the test with MGC-803 [23] was Active.
